Our source for the Activity, EC50 and CC50 values is ChEMBL document CHEMBL6092172, “Exploration and characterization of the antimalarial activity of cyclopropyl carboxamides that target the mitochondrial protein, cytochrome b” (Eur J Med Chem, 2024).

Assay [1] has as its system Plasmodium falciparum. The assay is described as follows: Antimalarial activity against asexual synchronized ring stage Plasmodium falciparum 3D7 infected with human RBC assessed as parasite arrest at 10 times EC50 treated every 24 hrs for 120 hrs followed by compound washout and subsequent addition of RBCs measured after 28 days by parasite reduction ratio assay. In kind it is functional, organism-based. The method in brief: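 Parasite reduction ratio assay on 3D7. […] Compound then washed out and uninfected RBCs and medium added. Regrowth measured by LDH assay after 28 days; means and SDs of 3 replicate experiments.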

In assay [2] the test system is Plasmodium falciparum. The assay is described as follows: Antimalarial activity against asexual synchronized ring stage Plasmodium falciparum 3D7 infected with human RBC assessed as parasite arrest measured after 12 to 48 hrs by SYBR green staining based flow cytometry analysis. In kind it is functional, organism-based. The conditions noted are these: time 12-48 hrs. The gist of the method: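 Parasitemia measured by flow cytometry of SYBR Green-stained infected RBCs; mean of three technical replicates.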
(In general: Flow cytometry measures light scatter and fluorescence of single cells or particles in a stream.)

For assay [3], the system named is Plasmodium falciparum. In words: Antimalarial activity against asexual blood stage Plasmodium falciparum Dd2 harbouring Cyt b with I22L mutant incubated for 72 hrs by flow cytometry analysis. In kind it is functional, organism-based. As to conditions: Dd2, 72 h. The method in brief:
(§1)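 Asexual parasites were exposed to compound for 72 h and growth was read as SYBR green signal by flow cytometry (FACS).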

Assay [4] relates to Plasmodium falciparum. In words: Antiplasmodial activity against Plasmodium falciparum NF54 stage V gametocytes assessed as reduction in xanthurenic acid induced female gametocyte development measured after 48 hrs by fluorescence microscopic analysis. The conditions noted are these: NF54, 48 h.
Assay [5] deals with Plasmodium berghei. In words: Antiplasmodial activity against exo-erythrocytic stage Plasmodium berghei sporozoites expressing GFP-Luc fused genes infected in human HepG2-A16-CD81 cells expressing EGFP assessed as reduction in parasite growth measured after 48 hrs by bioluminescence analysis. In kind it is functional, organism-based. The conditions noted are these: HepG2-A16-CD81, 48 h. The method in brief:
(§2)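 HepG2 cells pre-treated with a 10-point dilution series of compound, then infected with luciferase-expressing P. berghei sporozoites. After 48 h, exoerythrocytic form viability read by bioluminescence.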

For assay [6], the system named is Plasmodium falciparum. The assay is described as follows: Effect on oxygen consumption rate in Plasmodium falciparum infected with human RBC at 5 uM in presence of NaN3 by Seahorse XFe24 analyzer. In kind it is functional, organism-based. The gist of the method:
(§3)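 Malate-dependent OCR of P. falciparum measured first as 5 basal timepoints. Compound (5 μM) then injected and OCR followed for 8 timepoints. TMPD (cytochrome c donor) then added for 5 timepoints, followed by NaN3 (complex IV inhibitor) for 5 timepoints. Means and SDs of 3 technical replicates.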

Assay [7] relates to Plasmodium falciparum. The assay is described as follows: Antimalarial activity against asexual synchronized ring stage Plasmodium falciparum 3D7 infected with human RBC assessed as parasite arrest measured after 24 hrs by giemsa staining based microscopy analysis. In kind it is functional, organism-based. The method in brief:
(§4)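 Giemsa-stained blood smears scored by microscopy for stage progression.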

Assay [8] concerns Plasmodium falciparum. In words: Antiplasmodial activity against Plasmodium falciparum NF54 stage V gametocytes assessed as reduction in xanthurenic acid induced male gametocyte development measured after 48 hrs by fluorescence microscopic analysis. The conditions noted are these: NF54, 48 h.
Assay [9] has as its system Plasmodium falciparum. The assay is described as follows: Antimalarial activity against asexual compound resistant Plasmodium falciparum harbouring cyt b F264L mutant at Qo site measured after 72 hrs by LDH assay. In kind it is functional, organism-based. The method in brief: (§5)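 They were tested in a 72 h LDH assay: 10-point 3-fold dilutions […] in 0.1 % DMSO, with 100 nM chloroquine as the kill control. Incubation was 37 °C under 5 % CO2/5 % O2, then freeze–thaw, APAD/NBT/diaphorase mix, A650 after 30 min, and a four-parameter fit.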

The subject of assay [10] is Plasmodium falciparum. In words: Antimalarial activity against asexual 4-(((N-cyclopropyl-2,4,6-trimethylphenyl)sulfonamido)methyl)-N-methylbenzamide-resistant Plasmodium falciparum harbouring cyt b […] mutant at Qo site measured after 72 hrs by LDH assay. In kind it is functional, organism-based. The gist of the method:
as §5

In assay [11] the test system is Plasmodium falciparum. In words: Antimalarial activity against asexual Plasmodium falciparum 3D7 harbouring cytb with V259L mutant at Qo site incubated for 72 hrs by SYBR green staining based flow cytometry analysis. As to conditions: 3D7, 72 h.
For a further assay, the system named is HepG2. The assay is described as follows: Cytotoxicity against human HepG2 cells assessed as reduction in cell viability measured after 48 hrs by cell-titer glo assay. In kind it is functional. The method in brief: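 HepG2 cells grown in DMEM with 10 % FCS; 1000 cells per well seeded onto a 1:2 dilution series from 50 μM (0.5 % DMSO). Incubated 48 h at 37 °C, 5 % CO2. Viability read by CellTiter-Glo and normalised to DMSO and 10 μM bortezomib controls. Value from four-parameter fit; average of ≥2 independent experiments.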

In assay [12] the test system is Plasmodium falciparum. The assay is described as follows: Antimalarial activity against asexual N-cyclopropyl-4-((cyclopropyl(2,4-dichlorobenzyl)amino)methyl)benzamide-resistant Plasmodium falciparum harbouring DHODH genome with 5 fold CNV measured after 72 hrs by LDH assay. In kind it is functional, organism-based. The gist of the method:
as §5

For assay [13], the system named is Plasmodium falciparum. The assay is described as follows: Effect on oxygen consumption rate in Plasmodium falciparum infected with human RBC at 5 uM in presence of TMPD by Seahorse XFe24 analyzer. In kind it is functional, organism-based. The gist of the method:
as §3

In assay [14] the test system is Plasmodium berghei. The assay is described as follows: Antiplasmodial activity against liver stage Plasmodium berghei sporozoites infected in human HepG2 assessed as reduction in parasite growth measured after 48 hrs by bioluminescence analysis. In kind it is functional, organism-based. As to conditions: HepG2, 48 h. The gist of the method: as §2
The test system of assay [15] is Plasmodium falciparum. In words: Antimalarial activity against asexual Plasmodium falciparum Dd2 harbouring ScDHODH incubated for 72 hrs by SYBR green staining based flow cytometry analysis. In kind it is functional, organism-based. As to conditions: Dd2, 72 h. The gist of the method: as §1
The subject of assay [16] is Plasmodium falciparum. In words: Antimalarial activity against asexual blood stage Plasmodium falciparum Dd2 incubated for 72 hrs by flow cytometry analysis. In kind it is functional, organism-based. As to conditions: Dd2, 72 h. The gist of the method: as §1
Assay [17] deals with Plasmodium falciparum. In words: Antimalarial activity against asexual blood stage Plasmodium falciparum Dd2-B2 assessed as parasite recrudescence by measuring minimum inoculum of resistance measured for 60 days by flow cytometry. In kind it is functional. The conditions noted are these: time 60 day. The method in brief: (§6)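 Cultures were grown in human O+ RBCs at 3 % hematocrit in AlbuMAX-supplemented RPMI-1640 at 37 °C under 5 % O2/5 % CO2/90 % N2. […] Wells were checked three times weekly by flow cytometry and smear; a well was positive at 0.3 % parasitemia with parasites seen on smear.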

Assay [18] deals with Plasmodium falciparum. In words: Antimalarial activity against asexual compound resistant Plasmodium falciparum harbouring cyt b […] mutant at Qo site measured after 72 hrs by LDH assay. In kind it is functional, organism-based. The gist of the method: as §5
For assay [19], the system named is Plasmodium falciparum. The assay is described as follows: Antimalarial activity against asexual synchronized ring stage Plasmodium falciparum 3D7 infected with human RBC assessed as parasite growth inhibition measured after 48 hrs by giemsa staining based microscopy analysis. In kind it is functional, organism-based. As to conditions: 3D7, Erythrocyte. The method in brief: as §4

The subject of assay [20] is Plasmodium falciparum. In words: Antimalarial activity against asexual Plasmodium falciparum SB1-A6 incubated for 72 hrs by SYBR green staining based flow cytometry analysis. In kind it is functional, organism-based. The conditions noted are these: SB1-A6, 72 h. The method in brief: as §1
For assay [21], the system named is Plasmodium falciparum. The assay is described as follows: Effect on oxygen consumption rate in Plasmodium falciparum infected with human RBC at 5 uM by Seahorse XFe24 analyzer. In kind it is functional, organism-based. The gist of the method: as §3
The subject of assay [22] is Plasmodium falciparum. The assay is described as follows: Antimalarial activity in asexual blood-stage Plasmodium falciparum Dd2-B2 infected in human O+ RBC assessed as minimum inoculum of resistance at 3 times IC90 measured for 60 days by SYBR green/Mito tracker deep red based flow cytometry analysis. In kind it is functional, organism-based. As to conditions: time 60.0 day. The gist of the method: as §6

Assay [23] concerns Plasmodium falciparum. The assay is described as follows: Antimalarial activity against asexual Plasmodium falciparum 3D7 incubated for 72 hrs by LDH assay. In kind it is functional, organism-based. The conditions noted are these: 3D7, 72 h. The method in brief: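 P. falciparum 3D7 asexual parasites exposed 72 h at 37 °C (5 % CO2, 5 % O2) to a 10-point 1-in-3 dilution series […], 0.1 % DMSO; 0.1 % DMSO and 100 nM chloroquine as controls. Plates frozen at −80 °C and thawed, then LDH read (lactate/APAD/NBT/diaphorase, Tris pH 7.5) at 650 nm after 30 min.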

Assay [24] concerns Plasmodium falciparum. The assay is described as follows: Antimalarial activity against asexual N-cyclopropyl-4-((cyclopropyl(2,4-dichlorobenzyl)amino)methyl)benzamide-resistant Plasmodium falciparum harbouring DHODH genome with 2 fold CNV measured after 72 hrs by LDH assay. In kind it is functional, organism-based. The gist of the method: as §5

The source made the active and inactive calls. The calls are words filed in the database; no cut-off is given here.

One may read the EC50 as the concentration giving half of the maximal effect. As usually defined, the CC50 is the concentration that lowers cell viability or growth by half. On to `CNC(=O)c1ccc(CN(C2CC2)S(=O)(=O)c2c(C)cc(C)cc2C)cc1`, for which the Activity entry in the assay with Plasmodium falciparum [1] is “Active; Compound Showed Moderate To Slow Rate Of Kill Than Pyrimethamine And Slightly Quicker Than Atq”; in the assay with Plasmodium falciparum [17], >2 10^7No_unit. Also, the outcome in the assay on Plasmodium falciparum [2], with Plasmodium falciparum [6], with Plasmodium falciparum [7], with Plasmodium falciparum [21] and in the assay with Plasmodium falciparum [22] was Active. For the same compound, the concentration giving a half-maximal response (EC50) in the assay on Plasmodium falciparum [3] is 0.065 µM; in the assay on Plasmodium falciparum [4], above 25 µM; in the assay on Plasmodium berghei [5], 0.07 µM; in the assay on Plasmodium falciparum [8], 1.1 µM; in the assay with Plasmodium falciparum [9], 2.1 µM; in the assay with Plasmodium falciparum [10] it was 0.283 µM. Further, the EC50 with Plasmodium falciparum [11] is 0.42 µM; in the assay on Plasmodium falciparum [12] it was 0.5 µM; in the assay with Plasmodium berghei [14] it was above 50 µM; in the assay with Plasmodium falciparum [15] it was above 10 µM; in the assay with Plasmodium falciparum [16], 0.07 µM; with Plasmodium falciparum [18], 1.73 µM. For the same compound, the half-maximal effective concentration (EC50) with Plasmodium falciparum [19] is 1.3 µM; in the assay with Plasmodium falciparum [20] it was above 10 µM; in the assay on Plasmodium falciparum [23], 0.11 µM. Further, the half-maximal cytotoxic concentration (CC50) in the assay with HepG2 is above 40 µM. In the assay on Plasmodium falciparum [13], the result was inactive.
As for `O=C(NC1CC1)c1ccc(CN(Cc2ccc(Cl)cc2Cl)C2CC2)cc1`, the Activity result in the assay with Plasmodium falciparum [1] is “Active; Compound Showed Moderate To Slow Rate Of Kill Than Pyrimethamine And Slightly Quicker Than Atq”; in the assay on Plasmodium falciparum [17], 1.9 10^7No_unit. Further, the outcome in the assay on Plasmodium falciparum [2], in the assay with Plasmodium falciparum [6], with Plasmodium falciparum [7], with Plasmodium falciparum [21] and in the assay on Plasmodium falciparum [22] was Active. The half-maximal effective concentration (EC50) in the assay with Plasmodium falciparum [4] was above 25 µM; in the assay with Plasmodium falciparum [24], 0.62 µM; in the assay on Plasmodium falciparum [16], 0.118 µM; in the assay on Plasmodium falciparum [19], 2.5 µM. Moreover, in the assay with Plasmodium falciparum [13], the outcome was inactive.
With `Cc1cccc(CN(Cc2ccc(C(=O)NC3CC3)cc2)C2CC2)c1C`, in the assay on HepG2, the 50% cytotoxic concentration (CC50) is above 40 µM. In the assay with Plasmodium falciparum [23], a half-maximal effect (EC50) was put at 0.15 µM.
As for `CCCN(Cc1ccc(C(=O)NC2CC2)cc1)Cc1c(C)cc(C)cc1C`, the half-maximal effective concentration (EC50) in the assay with Plasmodium falciparum [4] was above 25 µM.
On to `CN(C(=O)c1ccc(CN(Cc2ccccc2)C2CC2)cc1)C1CC1`, for which, in the assay on Plasmodium falciparum [23], the EC50 is above 10 µM.
Take `O=C(Nc1ccccc1)c1ccc(CN(Cc2ccc(Cl)cc2Cl)C2CC2)cc1`: the concentration for a half-maximal effect (EC50) in the assay on Plasmodium falciparum [23] worked out at 1.2 µM.
Still for that read-out and setting: as for `O=C(NC1CC1)c1ccc(CN(Cc2ccccc2)Cc2ccccc2)cc1`, the figure is 0.59 µM.
On to `Cc1cc(Nc2ccc(S(F)(F)(F)(F)F)cc2)n2nc(C(C)(F)F)nc2n1` [DSM-265], for which the concentration for a half-maximal effect (EC50) in the assay on Plasmodium falciparum [3] is 0.008 µM; in the assay with Plasmodium falciparum [15] it was above 10 µM; with Plasmodium falciparum [20], above 10 µM. Besides, the result in the assay on Plasmodium falciparum [13] and in the assay on Plasmodium falciparum [21] was inactive.
Take `CC(C)CN(Cc1ccc(C(=O)NC2CC2)cc1)C1CC1`: in the assay with Plasmodium falciparum [23], the EC50 is 0.4 µM.
The same measure, in the same setting: the value for `O=C(NC1CCCC1)c1ccc(CN(Cc2ccc(Cl)cc2Cl)C2CC2)cc1` was 1.8 µM.
`O=C1C(O)=C([C@H]2CC[C@H](c3ccc(Cl)cc3)CC2)C(=O)c2ccccc21` [ATOVAQUONE]: the result with Plasmodium falciparum [2], with Plasmodium falciparum [6], in the assay with Plasmodium falciparum [7] and in the assay on Plasmodium falciparum [21] was Active. Further, the EC50 was 5.4 µM with Plasmodium falciparum [3]; 0.013 µM in the assay with Plasmodium falciparum [11]; above 10 µM in the assay on Plasmodium falciparum [15]; 11.7 µM in the assay with Plasmodium falciparum [19]; above 10 µM in the assay on Plasmodium falciparum [20]. Besides, the result in the assay with Plasmodium falciparum [13] was inactive.
